{"data": "Results pooled from the literature", "ST14": "Suppressor of tumorigenicity 14 protein (ST14, Homo sapiens, UniProt Q9Y5Y6)", "CDK2 with cyclin A2": "Cyclin-dependent kinase 2, with cyclin A2 (CDK2, Homo sapiens, UniProt P24941)", "note": "Compare with care: the assays were run in different laboratories."}
{"Structure (SMILES)": "COc1cc(-c2cncc3c2CN(C)Cc2cc(N4CCNCC4)ccc2-3)cc(OC)c1OC", "target": "Cyclin-dependent kinase 2, with cyclin A (CDK2, Homo sapiens, UniProt P24941)", "read-out": "enzyme activity", "mode": "inhibitor", "tested at": "1 µM", "measurement": "remaining activity", "value": "100%"}
{"Structure (SMILES)": "N=C(N)NCCC[C@H](NC(=O)[C@@H](NC(=O)[C@H](Cc1cscn1)NC(=O)CCc1ccccc1)C(c1ccccc1)c1ccccc1)C(=O)c1nc2ccccc2s1", "target": "ST14", "read-out": "enzyme activity", "mode": "inhibitor", "tested at": "0.1 µM", "measurement": "remaining activity", "value": "76%"}
{"Structure (SMILES)": "CNc1ncc2c(/C=C/C(=O)N3CCC(OC)CC3)nn(Cc3cccc(C(F)(F)F)c3)c2n1", "target": "Serine/threonine-protein kinase VRK1 (VRK1, Homo sapiens, UniProt Q99986)", "read-out": "enzyme activity", "mode": "inhibitor", "technique": "radiometric", "tested at": "1 µM", "measurement": "remaining activity", "value": "100%"}
{"Structure (SMILES)": "CNC(=O)c1cc(Oc2ccc(NC(=O)Nc3ccc(Cl)c(C(F)(F)F)c3)cc2)ccn1", "target": "CDK2 with cyclin A2", "read-out": "enzyme activity", "mode": "inhibitor", "tested at": "20 nM", "measurement": "inhibition", "value": "43.1%"}
{"Structure (SMILES)": "N=C(N)NCCC[C@H](NC(=O)[C@H](CC1CC1)NC(=O)[C@H](Cc1cscn1)NC(=O)CCc1ccccc1)C(=O)c1nc2ccccc2s1", "target": "ST14", "read-out": "enzyme activity", "mode": "inhibitor", "tested at": "0.1 µM", "measurement": "remaining activity", "value": "68%"}
{"Structure (SMILES)": "CC(=O)Nc1c(N)nc(SCC(=O)NN)[nH]c1=O", "target": "CDK2 with cyclin A2", "read-out": "enzyme activity", "mode": "inhibitor", "tested at": "1 µM", "measurement": "inhibition", "value": "73%"}
{"Structure (SMILES)": "Cc1cc([C@@H](C)Nc2ccccc2C(=O)O)c2nc(N3CCC(F)(F)CC3)c(C#N)c(=O)n2c1", "target": "Mitogen-activated protein kinase 10 (MAPK10, Homo sapiens, UniProt P53779)", "read-out": "binding", "technique": "competition with immobilised ligand", "tested at": "1 µM", "measurement": "remaining binding", "value": "100%"}
{"Structure (SMILES)": "CC(C)C[C@H](NC(=O)[C@H](Cc1cscn1)NC(=O)CCc1ccccc1)C(=O)N[C@@H](CCCNC(=N)N)C(=O)c1nc2ccccc2s1", "target": "ST14", "read-out": "enzyme activity", "mode": "inhibitor", "tested at": "0.1 µM", "measurement": "remaining activity", "value": "5%"}
{"Structure (SMILES)": "CC(=O)Nc1c(N)nc(SCC(=O)N/N=C/c2ccc([N+](=O)[O-])cc2)[nH]c1=O", "target": "CDK2 with cyclin A2", "read-out": "enzyme activity", "mode": "inhibitor", "tested at": "200 pM", "measurement": "inhibition", "value": "1.89%"}
{"Structure (SMILES)": "C=CC(=O)N1CCC(COCC(=O)N2CCN(c3nc(-c4cnc(N)nc4C(F)F)nc(N4CCOC[C@@H]4C)n3)CC2)CC1", "target": "Vascular endothelial growth factor receptor 3 (FLT4, Homo sapiens, UniProt P35916)", "read-out": "binding", "technique": "competition with immobilised ligand", "tested at": "1 µM", "measurement": "remaining binding", "value": "83%"}
